For data set [1], the target named is Amyloid-beta precursor protein (Homo sapiens) (UniProt P05067). The data set can be described thus: Binding affinity to beta-amyloid in normal human brain at 1.85 MBq/[…] after 1 hr by thioflavin-S based autoradiography. The settings on record: 1.85 M, tested as the 18F-labelled form. In a few lines:
(§1)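 Paraffin human temporal-lobe sections (5 µm; AD case or control) deparaffinized through xylene and graded ethanol, then PBS (0.2 M, pH 7.4) for 30 min. Incubated with 18F tracer (1.85 MBq/200 µL), 1 h, room temperature; washed in 40% EtOH, rinsed in water; phosphor plate exposure 2 h.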

Another data set is filed under the species Mus musculus. The data set can be described thus: Binding affinity to beta-amyloid in APPswe/PSEN1 transgenic C57BL6 mouse model brain at 1.85 MBq/[…] after 1 hr by thioflavin-S based autoradiography. The settings on record: 1.85 M, tested as the 18F-labelled form. Put shortly: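 Transgenic mouse brain sections deparaffinized, then incubated with 18F tracer (1.85 MBq/200 µL) for 1 h at room temperature. Washed in 40% EtOH, phosphor-imaged after 2 h exposure. Same sections then stained with 0.125% thioflavin-S in 10% EtOH for 3 min and imaged by fluorescence (excitation 405 nm, long-pass 505 nm).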

A short description of data set [2]: Displacement of [125I]IMPY from amyloid beta (1 to 42) after 2 hrs by gamma counting. Put shortly: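 Competition binding against [125I]IMPY (radiochemical purity >95%) on Aβ1-42 aggregates with 1% BSA solution; inhibitor 10^-4–10^-9.5 M; 37 °C, 2 h. Free and bound separated by vacuum filtration on GF/B filters, three PBS washes (0.02 M, pH 7.4, room temperature); filters gamma-counted. Three repeats; IC50 fitted, Ki from Cheng–Prusoff.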
(In a radioligand displacement assay an active substance lowers the binding of a labelled ligand.)

Data set [3] has as its target Amyloid-beta precursor protein (Homo sapiens) (UniProt P05067). The data set can be described thus: Binding affinity to beta-amyloid in Alzheimer's disease patient brain at 1.85 MBq/[…] after 1 hr by thioflavin-S based autoradiography. As to conditions: 1.85 M, tested as the 18F-labelled form. In a few lines:
as §1

Data set [4] in a line: Binding affinity to beta-amyloid.
Data set [5] relates to Brain. The data set can be described thus: Ratio of drug level in ICR mouse brain after 2 mins to ICR mouse brain after 60 mins at 370 kBq, iv. Type of data set: ADME, organism-based. The settings on record: in vivo. In a few lines:
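Same intravenous study in ICR mice (370 kBq 18F tracer in saline/10% EtOH, n = 5 per time point). Ratio is brain %ID/g at 2 min divided by brain %ID/g at 60 min post-injection.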

Data set [6] is described as follows: Lipophilicity, log D of the compound. The data set is classed as physicochemical. The settings on record: octanol/water. Put shortly:
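18F tracer (740 kBq) in 3 g n-octanol plus 3 g PBS (0.05 M, pH 7.4). Vortexed 3 min at room temperature, centrifuged 5 min at 3000 rpm; weighed samples from octanol and buffer layers counted.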

Data set [7] deals with Brain. The data set can be described thus: Biodistribution in ICR mouse brain at 370 kBq, iv after 2 mins by gamma counting. Type of data set: ADME, organism-based. As to conditions: in vivo. In a few lines: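 Male ICR mice (five weeks, 20–22 g), tail-vein injection of 18F tracer in 0.1 mL saline with 10% EtOH. Killed by decapitation at set times, n = 5 per time point. Organs removed, weighed and gamma-counted; %ID/g wet tissue from comparison with diluted aliquots of injected dose; mean ± SD.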

The structures appear in SMILES notation. The source made the active and inactive calls. The calls are words filed in the database; no cut-off is given here.

One may read the Ki as the equilibrium dissociation constant of an inhibitor or competing ligand from its target. Higher therefore signals weaker binding. The term logD denotes lipophilicity at a set pH, counting ionised and neutral species.

Chain of Amyloid-beta precursor protein (Homo sapiens) (P05067 whole entry): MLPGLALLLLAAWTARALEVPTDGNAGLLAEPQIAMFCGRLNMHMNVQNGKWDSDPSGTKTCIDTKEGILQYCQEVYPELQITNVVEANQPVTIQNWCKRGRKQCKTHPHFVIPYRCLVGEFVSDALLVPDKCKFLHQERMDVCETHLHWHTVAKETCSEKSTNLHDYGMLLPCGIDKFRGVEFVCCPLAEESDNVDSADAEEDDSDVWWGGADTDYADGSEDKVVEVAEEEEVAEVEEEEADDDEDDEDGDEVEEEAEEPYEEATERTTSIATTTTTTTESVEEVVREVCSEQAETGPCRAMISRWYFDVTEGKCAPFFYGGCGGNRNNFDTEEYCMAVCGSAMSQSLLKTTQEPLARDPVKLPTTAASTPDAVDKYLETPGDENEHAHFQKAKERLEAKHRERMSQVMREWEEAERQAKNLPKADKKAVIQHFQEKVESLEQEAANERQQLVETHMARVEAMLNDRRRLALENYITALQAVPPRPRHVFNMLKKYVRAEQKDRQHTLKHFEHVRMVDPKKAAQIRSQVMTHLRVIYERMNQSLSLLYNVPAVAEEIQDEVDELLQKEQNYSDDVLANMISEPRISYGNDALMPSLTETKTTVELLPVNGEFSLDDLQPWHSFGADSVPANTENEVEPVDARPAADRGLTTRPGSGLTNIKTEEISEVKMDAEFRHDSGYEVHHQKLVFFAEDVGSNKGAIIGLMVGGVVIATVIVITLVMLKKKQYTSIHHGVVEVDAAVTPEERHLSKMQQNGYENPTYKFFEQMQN

Take `CNc1ccc2nc(-c3ccc(OCCOCCOCCF)cc3)cnc2c1`: in data set [1], the result was inactive. Moreover, the result (in the data set listed under Mus musculus; in data set [3]) was Active. In data set [2], the Ki was found to be 5.3 nM.

Take `CNc1ccc(/C=C/c2ccc(OCCOCCOCC[18F])cc2)cc1` [FLORBETABEN F18]: the Ki in data set [4] stood at 2.22 nM.

Consider `CNc1ccc(-c2nc3ccc(O)cc3s2)cc1[18F]` [FLUTEMETAMOL F 18], for which affinity in data set [4] was put at a Ki of 0.74 nM.

Take `CNc1ccc(/C=C/c2ccc(OCCOCCOCC[18F])nc2)cc1` [FLORBETAPIR F 18]: the results for the Ki in data set [4] and in data set [2] were 2.87 nM and 2.9 nM, respectively. Moreover, in the data set with Brain [5], the Ratio was 3.9. Besides, the logD in data set [6] is 2.41. This compound returned a Drug uptake with Brain [7] of 7.33 % ID/g.

For the origin of these results see ChEMBL document CHEMBL2086328, “¹⁸F-labeled 2-phenylquinoxaline derivatives as potential positron emission tomography probes for in vivo imaging of β-amyloid plaques” (Eur J Med Chem, 2012).
